# Experimental data of several laboratories.
# Target: G protein-coupled receptor kinase 4 (GRK4, Homo sapiens, UniProt P32298)
Compound,assay,conditions,quantity,value
CCN(CC)CCNC(=O)c1c(C)[nH]c(/C=C2\C(=O)Nc3ccc(F)cc32)c1C,cell-free assay,0.5 µM,remaining signal,75.8%
O=C(Nc1cnn(-c2csc(C(=O)NC3COC3)c2)c1)Nc1c(F)cccc1Cl,"enzyme activity, inhibitor",5 µM,remaining activity,93.6%
CN(C)CC#Cc1ccc(OCCCc2sc(N3CCc4cccc(C(=O)Nc5nc6ccccc6s5)c4C3)nc2C(=O)O)c(F)c1,"cell-free assay, competition with immobilised ligand",1 µM,remaining binding,100%
O=C1Nc2ccc(Cl)cc2C1=Cc1cc(Cl)c(O)c(Cl)c1,cell-free assay,0.5 µM,remaining signal,108%
Nc1ncnc2occ(-c3ccc(NC(=O)Nc4cc(C(F)(F)F)ccc4F)cc3)c12,"cell-free assay, inhibitor",20 µM,remaining signal,89%
COc1cc2c(N3CCN(C(=O)Nc4ccc(OC(C)C)cc4)CC3)ncnc2cc1OCCCN1CCCCC1,cell-free assay,0.5 µM,remaining signal,106%
CN(C)C1CCN(CC#Cc2nn(C3CCCC3)c3nc(NCc4ccccc4)ncc23)C1 (stereo not shown),"enzyme activity, inhibitor, FRET",1 µM,inhibition,11%
CC(=O)N1CCC(c2ccc(C(=O)NC(=N)N)cc2C(F)(F)F)CC1,"cell-free assay, competition with immobilised ligand",1 µM,remaining binding,100%
COc1cc2ncnc(Nc3ccc(Oc4ccccc4)cc3C)c2cc1OC,"enzyme activity, inhibitor",1 µM,inhibition,-2%
O=C(N[C@H]1CCCCC/C=C\C2C[C@@]2(C(=O)O)NC(=O)[C@@H]2C[C@@H](Oc3ccncc3)CN2C1=O)OC1CCCC1 (stereo partly shown),"binding, competition with immobilised ligand",1 µM,remaining binding,80%
CC(C)(C)c1nc2c(s1)c1nc(N)ncc1c1ccc(NS(=O)(=O)c3c(F)cccc3F)c(F)c12,"enzyme activity, inhibitor, radiometric",1 µM,remaining activity,70%
C[C@H](c1ccc(F)cc1)N(Cc1cccc(C(=O)O)c1)C(=O)c1cnc2ccccc2c1,"cell-free assay, competition with immobilised ligand",1 µM,remaining binding,100%
CC(C)(O)[C@H]1CC[C@H](Nc2ccc3ncc(-c4cccc(C(F)(F)F)c4)n3n2)CC1,"enzyme activity, inhibitor",1 µM,remaining activity,96.5%
